Experimental data published in ChEMBL document CHEMBL3259701, “Siderophore receptor-mediated uptake of lactivicin analogues in gram-negative bacteria” (J Med Chem, 2014).
Values after ≈ are worked out from the molar mass of the structure shown.

Experiments:
Pseudomonas aeruginosa [1] = experiment: Antibacterial activity against Pseudomonas aeruginosa PAO1 harboring siderophore receptor piuA, pfeA and pirA mutant in Mueller-Hinton broth medium by CLSI broth microdilution method; format: functional
How it was run: (§1)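 MIC by CLSI broth microdilution in standard Mueller Hinton broth. Tested against wild-type P. aeruginosa PAO1 and an isogenic panel lacking one or more siderophore receptors.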

Pseudomonas aeruginosa [2] = experiment: Ratio of MIC for Pseudomonas aeruginosa PAO1 harboring siderophore receptor piuA, pfeA and pirA mutant to MIC for wild type Pseudomonas aeruginosa PAO1 in Mueller-Hinton broth medium by CLSI broth microdilution method; format: functional
How it was run: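 Broth microdilution MIC per CLSI in standard Mueller-Hinton broth, run against wild-type P. aeruginosa PAO1 and isogenic PAO1 strains lacking one or more siderophore receptors. Value is the mutant-strain MIC divided by the PAO1 MIC.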

Pseudomonas aeruginosa [3] = experiment: Antibacterial activity against Pseudomonas aeruginosa PAO1 in medium containing low-Fe by CLSI broth microdilution method; format: functional
How it was run: (§2)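 MIC by CLSI broth microdilution in a modified Mueller Hinton broth depleted of iron to mimic the low-iron in vivo environment. Tested against PAO1 and isogenic strains lacking one or more siderophore receptors.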

Pseudomonas aeruginosa [4] = experiment: Antibacterial activity against Pseudomonas aeruginosa PAO1 harboring siderophore receptor piuA and fptA double mutant in medium containing low-Fe by CLSI broth microdilution method; format: functional; how it was run: as §2
Pseudomonas aeruginosa [5] = experiment: Antibacterial activity against Pseudomonas aeruginosa PAO1 harboring siderophore receptor piuA and pfeA double mutant in medium containing low-Fe by CLSI broth microdilution method; format: functional; how it was run: as §2
Pseudomonas aeruginosa [6] = experiment: Ratio of MIC for Pseudomonas aeruginosa PAO1 harboring siderophore receptor piuA mutant to MIC for wild type Pseudomonas aeruginosa PAO1 in medium containing low-Fe by CLSI broth microdilution method; format: functional
How it was run: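 CLSI broth microdilution MICs in a modified Mueller-Hinton broth depleted of iron to mimic low in vivo iron. Tested against wild-type PAO1 and isogenic siderophore receptor knockout strains. Reported as the knockout-strain MIC divided by the PAO1 MIC in the same iron-depleted medium.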

Pseudomonas aeruginosa [7] = experiment: Ratio of MIC for Pseudomonas aeruginosa PAO1 harboring siderophore receptor fpvA mutant to MIC for wild type Pseudomonas aeruginosa PAO1 in medium containing low-Fe by CLSI broth microdilution method; format: functional
How it was run: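 Ratio of strain MIC to PAO1 MIC. Both MICs were obtained by CLSI broth microdilution in iron-depleted modified Mueller Hinton broth. A shift greater than 4× versus the parent was read as the deleted receptor(s) taking part in uptake.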

Pseudomonas aeruginosa [8] = experiment: Ratio of MIC for wild type Pseudomonas aeruginosa PAO1 in MHB medium to MIC for wild type Pseudomonas aeruginosa PAO1 in medium containing low-Fe by CLSI broth microdilution method; format: functional
How it was run: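 MICs for wild-type P. aeruginosa PAO1 were determined by CLSI broth microdilution in standard Mueller Hinton broth and, in parallel, in a modified broth depleted of iron to mimic the low-iron in vivo environment. The ratio compares the MIC in standard MHB with the MIC in iron-depleted broth.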

Pseudomonas aeruginosa [9] = experiment: Ratio of MIC for Pseudomonas aeruginosa PAO1 harboring siderophore receptor fptA mutant in MHB medium to MIC for Pseudomonas aeruginosa PAO1 harboring siderophore receptor fptA mutant in medium containing low-Fe by CLSI broth microdilution method; format: functional
Pseudomonas aeruginosa [10] = experiment: Ratio of MIC for Pseudomonas aeruginosa PAO1 harboring siderophore receptor piuA and pfeA double mutant in MHB medium to MIC for Pseudomonas aeruginosa PAO1 harboring siderophore receptor piuA and pfeA double mutant in medium containing low-Fe by CLSI broth microdilution method; format: functional
Pseudomonas aeruginosa [11] = experiment: Antibacterial activity against Pseudomonas aeruginosa PAO1 in medium containing aztreonam and low-Fe by CLSI broth microdilution method; format: functional
Pseudomonas aeruginosa [12] = experiment: Antibacterial activity against Pseudomonas aeruginosa PAO1 harboring siderophore receptor piuA mutant in medium containing aztreonam and low-Fe by CLSI broth microdilution method; format: functional
Pseudomonas aeruginosa [13] = experiment: Antibacterial activity against Pseudomonas aeruginosa PAO1 harboring siderophore receptor pirA mutant in medium containing aztreonam and low-Fe by CLSI broth microdilution method; format: functional
Pseudomonas aeruginosa [14] = experiment: Antibacterial activity against Pseudomonas aeruginosa PAO1 harboring siderophore receptor fptA mutant in medium containing aztreonam and low-Fe by CLSI broth microdilution method; format: functional
Pseudomonas aeruginosa [15] = experiment: Antibacterial activity against Pseudomonas aeruginosa PAO1 harboring siderophore receptor piuA and pirA double mutant in medium containing aztreonam and low-Fe by CLSI broth microdilution method; format: functional
Pseudomonas aeruginosa [16] = experiment: Antibacterial activity against Pseudomonas aeruginosa PAO1 harboring siderophore receptor pirA and pfeA double mutant in medium containing aztreonam and low-Fe by CLSI broth microdilution method; format: functional
Pseudomonas aeruginosa [17] = experiment: Ratio of MIC for Pseudomonas aeruginosa PAO1 harboring siderophore receptor pirA and pfeA double mutant to MIC for wild type Pseudomonas aeruginosa PAO1 in medium containing aztreonam and low-Fe by CLSI broth microdilution method; format: functional
Escherichia coli [18] = experiment: Antibacterial activity against Escherichia coli DH5alpha harboring pUCP26 empty vector by CLSI broth microdilution method; format: functional; settings: DH5[alpha]
Escherichia coli [19] = experiment: Antibacterial activity against Escherichia coli DH5alpha expressing beta-lactamase TEM-1 by CLSI broth microdilution method; format: functional; settings: DH5[alpha]
Escherichia coli [20] = experiment: Antibacterial activity against Escherichia coli DH5alpha expressing beta-lactamase TEM-24 by CLSI broth microdilution method; format: functional; settings: DH5[alpha]
Escherichia coli [21] = experiment: Antibacterial activity against Escherichia coli EC-28 by CLSI broth microdilution method; format: functional
[22] = Displacement of fluorescent Bocillin FL from Pseudomonas aeruginosa PBP3
Pseudomonas aeruginosa [23] = experiment: Ratio of MIC for Pseudomonas aeruginosa PAO1 harboring siderophore receptor pirA and pfeA double mutant to MIC for wild type Pseudomonas aeruginosa PAO1 in Mueller-Hinton broth medium by CLSI broth microdilution method; format: functional
How it was run: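 Receptor-deficient PAO1 strain MIC divided by parent PAO1 MIC. Both MICs were obtained by CLSI broth microdilution in standard Mueller Hinton broth. A shift greater than 4× was taken to indicate that the deleted receptor(s) take part in drug uptake.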

Pseudomonas aeruginosa [24] = experiment: Antibacterial activity against Pseudomonas aeruginosa PAO1 harboring siderophore receptor piuA mutant in Mueller-Hinton broth medium by CLSI broth microdilution method; format: functional; how it was run: as §1
Pseudomonas aeruginosa [25] = experiment: Antibacterial activity against Pseudomonas aeruginosa PAO1 harboring siderophore receptor pirA mutant in Mueller-Hinton broth medium by CLSI broth microdilution method; format: functional; how it was run: as §1
Pseudomonas aeruginosa [26] = experiment: Antibacterial activity against Pseudomonas aeruginosa PAO1 harboring siderophore receptor fptA mutant in Mueller-Hinton broth medium by CLSI broth microdilution method; format: functional; how it was run: as §1
Pseudomonas aeruginosa [27] = experiment: Antibacterial activity against Pseudomonas aeruginosa PAO1 harboring siderophore receptor pfeA mutant in Mueller-Hinton broth medium by CLSI broth microdilution method; format: functional; how it was run: as §1
Pseudomonas aeruginosa [28] = experiment: Antibacterial activity against Pseudomonas aeruginosa PAO1 harboring siderophore receptor piuA and fpvA double mutant in Mueller-Hinton broth medium by CLSI broth microdilution method; format: functional; how it was run: as §1

With `CC(C)(O/N=C(\C(=O)N[C@H]1CON(C2(C(=O)O)C[C@H](N3C(=O)c4cc(O)c(O)cc4C3=O)C(=O)O2)C1=O)c1csc(N)n1)C(=O)O` (stereo partly drawn) the MIC (Pseudomonas aeruginosa [1]) was 16 µg/mL (≈ 24.1 µM), the Ratio (Pseudomonas aeruginosa [2]) was 32 and the MIC (Pseudomonas aeruginosa [3]) was at most 0.03 µg/mL. For the same compound, the MIC (Pseudomonas aeruginosa [4]) was 0.5 µg/mL (≈ 0.755 µM), the MIC (Pseudomonas aeruginosa [5]) was 0.125 µg/mL (≈ 0.189 µM) and the Ratio (Pseudomonas aeruginosa [6]) was “>=4”. The Ratio (Pseudomonas aeruginosa [7]) was 1, the Ratio (Pseudomonas aeruginosa [8]) was 16 and the Ratio (Pseudomonas aeruginosa [9]) was 64. It also gave a Ratio (Pseudomonas aeruginosa [10]) of 64, an MIC (Pseudomonas aeruginosa [11]) of 4 µg/mL (≈ 6.04 µM) and an MIC (Pseudomonas aeruginosa [12]) of 4 µg/mL (≈ 6.04 µM). The MIC (Pseudomonas aeruginosa [13]) was 4 µg/mL (≈ 6.04 µM), the MIC (Pseudomonas aeruginosa [14]) was 4 µg/mL (≈ 6.04 µM) and the MIC (Pseudomonas aeruginosa [15]) was 4 µg/mL (≈ 6.04 µM). It also gave an MIC (Pseudomonas aeruginosa [16]) of 4 µg/mL (≈ 6.04 µM), a Ratio (Pseudomonas aeruginosa [17]) of 1 and an MIC (Escherichia coli [18]) of 0.03 µg/mL (≈ 0.0453 µM). For the same compound, the MIC (Escherichia coli [19]) was 0.06 µg/mL (≈ 0.0906 µM), the MIC (Escherichia coli [20]) was 0.06 µg/mL (≈ 0.0906 µM) and the MIC (Escherichia coli [21]) was 0.25 µg/mL (≈ 0.377 µM). It also gave an IC50 [22] of 46 nM, a Ratio (Pseudomonas aeruginosa [23]) of 1 and an MIC (Pseudomonas aeruginosa [24]) of 8 µg/mL (≈ 12.1 µM). It also gave an MIC (Pseudomonas aeruginosa [25]) of 0.5 µg/mL (≈ 0.755 µM), an MIC (Pseudomonas aeruginosa [26]) of 4 µg/mL (≈ 6.04 µM) and an MIC (Pseudomonas aeruginosa [27]) of 0.5 µg/mL (≈ 0.755 µM). It also gave an MIC (Pseudomonas aeruginosa [28]) of 16 µg/mL (≈ 24.1 µM).
